We go through 13 compounds from ChEMBL document CHEMBL4330119 (J Med Chem, 2019).

Calls of active or inactive are those of the source.

Data set [1] concerns the target Kappa-type opioid receptor (Mus musculus, UniProt P33534). Kind of data set: Displacement of [3H]-diprenorphine from mouse KOR expressed in CHO cell membranes by competitive radioligand binding assay. The method in brief:
(§1)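 30 μg CHO membrane protein incubated with radioligand and varying competitor in TME buffer (50 mM Tris, 3 mM MgCl2, 0.2 mM EGTA, pH 7.4). Bound ligand separated by filtration. […] IC50 from Hill plots, converted to Ki by Cheng–Prusoff.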
On the technique in general: Loss of bound radioactivity is the signal in a displacement assay; it reports binding, not function.

The target in data set [2] is Delta-type opioid receptor (Mus musculus, UniProt P32300). Briefly: Displacement of [3H]-diprenorphine from mouse DOR expressed in CHO cell membranes by competitive radioligand binding assay. The method in brief: as §1
Data set [3] relates to Mus musculus. Kind of data set: In vivo antagonist activity at MOR in Swiss Webster mouse assessed reduction in morphine-induced antinociceptive effect by measuring morphine MPE at 10 mg/kg, sc preincubated for 5 mins followed by morphine addition and measured after 20 min post morphine challenge by tail immersion test relative to control. It counts as functional. The method in brief:
(§2)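 Male Swiss Webster mice, 5 per group. […] Baseline latency 2–4 s, 10 s cutoff. %MPE calculated per mouse. AD50 by least-squares linear regression, 95% CI by Bliss method.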

Data set [4] addresses Mu-type opioid receptor (Mus musculus) (UniProt P42866). Briefly: Antagonist activity at mouse MOR expressed in CHO cell membranes assessed as inhibition of DAMGO-stimulated [35S]GTPgammaS binding after 90 mins relative to DAMGO. It counts as functional. On the technique in general: GTPγS is a poorly hydrolysed GTP analogue; its binding reports G protein activation.
The species entered for data set [5] is Mus musculus. Kind of data set: Selectivity ratio of Ki for mouse KOR expressed in CHO cell membranes to Ki for mouse MOR expressed in CHO cell membranes. It counts as cell-based. Put shortly:
(§3)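 Ratio of Ki values from competition binding: 30 μg CHO membranes in TME pH 7.4, filtration. IC50 converted to Ki by Cheng–Prusoff.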

The species named for data set [6] is Mus musculus. Kind of data set: Selectivity ratio of Ki for mouse DOR expressed in CHO cell membranes to Ki for mouse MOR expressed in CHO cell membranes. It counts as cell-based. Put shortly:
as §3

Data set [7] has as its target T1, Mu-type opioid receptor (Mus musculus, UniProt P42866). Briefly: Antagonist activity at mouse MOR expressed in CHO cell membranes assessed as inhibition of DAMGO-stimulated [35S]GTPgammaS binding after 90 mins. It counts as functional.
The target in data set [8] is T1, Mu-type opioid receptor. Briefly: Displacement of [3H]-naloxone from mouse MOR expressed in CHO cell membranes by competitive radioligand binding assay. The method in brief: as §1
For data set [9], the system named is Mus musculus. Kind of data set: Induction of withdrawal symptoms in morphine-pelleted Swiss Webster mouse model assessed as paw tremors […] at 10 mg/kg, sc measured after 72 hrs […] for 20 mins. Particulars: in vivo. It counts as organism-based. Put shortly:
(§4)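 Withdrawal precipitated 72 h after implantation by sc compound, after 30 min habituation to an open Plexiglas chamber. Wet dog shakes, escape jumps and paw tremors counted over 20 min, five mice per group. Naloxone 1 mg/kg sc as reference.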

The test system of data set [10] is Mus musculus. Kind of data set: Induction of withdrawal symptoms in morphine-pelleted Swiss Webster mouse model assessed as dog shakes at 50 to 100 mg/kg, sc measured after 72 hrs […] for 20 mins. It counts as organism-based. The following applies: in vivo. Put shortly: as §4
Data set [11] concerns Mus musculus. Kind of data set: Induction of withdrawal symptoms in morphine-pelleted Swiss Webster mouse model assessed as escape jumps at 50 mg/kg, sc measured after 72 hrs […] for 20 mins. The following applies: in vivo. It counts as organism-based. Put shortly:
as §4

Data set [12] concerns Mus musculus. Briefly: In vivo antagonist activity at MOR in sc dosed Swiss Webster mouse assessed reduction in morphine-induced antinociceptive effect by measuring morphine MPE preincubated for 5 mins followed by morphine addition and measured after 20 min post morphine challenge by tail immersion test. It counts as functional. The method in brief:
as §2

For data set [13], the system named is Mus musculus. Briefly: Induction of withdrawal symptoms in morphine-pelleted Swiss Webster mouse model assessed as dog shakes at 10 mg/kg, sc measured after 72 hrs […] for 20 mins. It counts as organism-based. The following applies: in vivo. The method in brief: as §4
Data set [14] relates to Mus musculus. Kind of data set: Induction of withdrawal symptoms in morphine-pelleted Swiss Webster mouse model assessed as escape jumps at 10 mg/kg, sc measured after 72 hrs […] for 20 mins. The following applies: in vivo. It counts as organism-based. The method in brief: as §4
Data set [15] concerns Mus musculus. Briefly: Induction of withdrawal symptoms in morphine-pelleted Swiss Webster mouse model assessed as paw tremors […] at 50 to 100 mg/kg, sc measured after 72 hrs […] for 20 mins. The following applies: in vivo. It counts as organism-based. Put shortly: as §4
Data set [16] relates to Mus musculus. Briefly: Induction of withdrawal symptoms in morphine-pelleted Swiss Webster mouse model assessed as escape jumps at 5 mg/kg, sc measured after 72 hrs […] for 20 mins. It counts as organism-based. Particulars: in vivo. The method in brief: as §4
Data set [17] relates to Mus musculus. Briefly: Induction of withdrawal symptoms in morphine-pelleted Swiss Webster mouse model assessed as paw tremors […] at 5 mg/kg, sc measured after 72 hrs […] for 20 mins. It counts as organism-based. Particulars: in vivo. Put shortly: as §4
The subject of data set [18] is Mus musculus. Briefly: Antinociceptive activity in Swiss Webster mouse at 10 mg/kg, sc measured after 20 min post dose by tail immersion test. It counts as functional, organism-based. The method in brief:
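Male Swiss Webster mice, 7–8 weeks, 5 per group. Compound given sc, tail immersed in 56 ± 0.1 °C water 20 min later. Only mice with baseline latency of 2–4 s were used. 10 s cutoff. %MPE = [(test – control)/(10 – control)] × 100.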

For data set [19], the system named is Mus musculus. Briefly: Induction of withdrawal symptoms in morphine-pelleted Swiss Webster mouse model assessed as dog shakes at 5 mg/kg, sc measured after 72 hrs […] for 20 mins. It counts as organism-based. The following applies: in vivo. Put shortly: as §4
Data set [20] concerns Mus musculus. Briefly: Induction of withdrawal symptoms in morphine-pelleted Swiss Webster mouse model assessed as dog shakes at 1 mg/kg, sc measured after 72 hrs […] for 20 mins. It counts as organism-based. Particulars: in vivo. Put shortly: as §4
The subject of data set [21] is Mus musculus. Briefly: Induction of withdrawal symptoms in morphine-pelleted Swiss Webster mouse model assessed as escape jumps at 1 mg/kg, sc measured after 72 hrs […] for 20 mins. It counts as organism-based. The following applies: in vivo. The method in brief:
as §4

Data set [22] relates to Mus musculus. Briefly: Induction of withdrawal symptoms in morphine-pelleted Swiss Webster mouse model assessed as paw tremors […] at 1 mg/kg, sc measured after 72 hrs […] for 20 mins. It counts as organism-based. The following applies: in vivo. The method in brief:
as §4

A word on the Ki: it is a measure of affinity in units of concentration, obtained from inhibition or displacement. Take `O=C(N[C@@H]1CC[C@@]2(O)[C@H]3Cc4ccc(O)c5c4[C@@]2(CCN3CC2CC2)[C@H]1O5)c1ccncc1C1CCCC1`: the Ki in [1] came to 8.16 nM; in [2], 34 nM. In addition, the inhibition result in [3] was “inactive”.
For orientation: Emax means the size of the effect at its maximum, as opposed to the concentration needed. As to `O=C(N[C@@H]1CC[C@@]2(O)[C@H]3Cc4ccc(O)c5c4[C@@]2(CCN3CC2CC2)[C@H]1O5)c1ccncc1[N+](=O)[O-]`, the Ki in data set [1] was determined as 4.46 nM; in data set [2] it was 95.6 nM. In addition, the Emax in data set [4] is 39.1%. In addition, in data set [3], the inhibition result is “inactive”.
In the same order, the values of `O=C(N[C@@H]1CC[C@@]2(O)[C@H]3Cc4ccc(O)c5c4[C@@]2(CCN3CC2CC2)[C@H]1O5)c1ccncc1C1CCCCC1` are 3.32 nM, 11.2 nM, 51.6% and “inactive”.
The term EC50 denotes the concentration giving half of the maximal effect. Turning to `O=C(O)c1cnccc1C(=O)N[C@@H]1CC[C@@]2(O)[C@H]3Cc4ccc(O)c5c4[C@@]2(CCN3CC2CC2)[C@H]1O5`, the Ki in data set [1] is 2.43 nM; in [2], 55.6 nM; in data set [8], 0.76 nM. Moreover, the Ratio Ki in data set [5] came out at 3.2; in data set [6] it was 73.2. For the same compound, the Emax in data set [4] was found to be 29.3%. Besides, the EC50 in data set [7] amounted to 1.83 nM. Further, the inhibition result in [3] is “inactive”.
As to `O=C(N[C@@H]1CC[C@@]2(O)[C@H]3Cc4ccc(O)c5c4[C@@]2(CCN3CC2CC2)[C@H]1O5)c1ccncc1C(F)(F)F`, the Ki is 12.5 nM in [1], 61.8 nM in data set [2] and 0.43 nM in [8]. Also, the Ratio Ki was determined as 29.1 in data set [5] and 144 in data set [6]. In [4], the Emax worked out at 31.9%. Also, the EC50 in [7] turned out to be 1.38 nM. The inhibition entry in data set [3] is “inactive”.
Take `O=C(N[C@@H]1CC[C@@]2(O)[C@H]3Cc4ccc(O)c5c4[C@@]2(CCN3CC2CC2)[C@H]1O5)c1ccncc1C1CCCCCC1`: the Ki is 5.16 nM in data set [1] and 15 nM in data set [2]. Further, the Emax in data set [4] was 48.3%. Besides, in data set [3], the inhibition entry was “inactive”.
A word on the inhibition in vivo: it is the relative decrease from the control value, in per cent. The ED50 is the midpoint of the dose-response relation. With `O=C(N[C@@H]1CC[C@@]2(O)[C@H]3Cc4ccc(O)c5c4[C@@]2(CCN3CC2CC2)[C@H]1O5)c1ccncc1F`, the Activity result in data set [9] is listed as “Non-Toxic”; in data set [10], “Non-Toxic”; in [11], “Non-Toxic”; in data set [13], “Non-Toxic”; in data set [14] it was “Non-Toxic”; in [15], “Toxic”. Moreover, the values for the Ki in data set [1] and in data set [2] were 4.8 nM and 157 nM, respectively. In data set [3], this compound came in with an inhibition in vivo at 10 mg/kg of 6.2%. Also, the 50% effect level in data set [12] (ED50) was put at a dose of 2.82 mg/kg.
In the case of `N#Cc1cnccc1C(=O)N[C@@H]1CC[C@@]2(O)[C@H]3Cc4ccc(O)c5c4[C@@]2(CCN3CC2CC2)[C@H]1O5`, the Activity result is on record as “Toxic” in [16]; “Toxic” in data set [17]; “Toxic” in [19]; “Non-Toxic” in [20]; “Non-Toxic” in data set [21]. Further, the Ki in data set [1] stood at 2.74 nM; in data set [2], 46.3 nM. The Emax in data set [4] was 26.1%. Moreover, the outcome in [18] was inactive. Further, the inhibition in vivo at 10 mg/kg in [3] turned out to be 7.8%. The compound further yielded an ED50 in data set [12] of 1.75 mg/kg. The inhibition entry in data set [12] was “Dose-dependent effect”.
Take `CCc1cnccc1C(=O)N[C@@H]1CC[C@@]2(O)[C@H]3Cc4ccc(O)c5c4[C@@]2(CCN3CC2CC2)[C@H]1O5`: the figures for the inhibition constant Ki in data set [1] and in [2] were 9.18 nM and 42.9 nM, respectively. Also, in data set [4], the Emax stood at 41.6%. For the same compound, the inhibition result in [3] was “inactive”.
In the same order, the values of `O=C(N[C@@H]1CC[C@@]2(O)[C@H]3Cc4ccc(O)c5c4[C@@]2(CCN3CC2CC2)[C@H]1O5)c1ccncc1-c1ccccc1` are 3.42 nM, 44.8 nM, 44.4% and “inactive”.
Taken in the same sequence, the figures for `COC(=O)c1cnccc1C(=O)N[C@@H]1CC[C@@]2(O)[C@H]3Cc4ccc(O)c5c4[C@@]2(CCN3CC2CC2)[C@H]1O5` were 11.7 nM, 137 nM, 29.2% and “inactive”.
Regarding `C=CCN1CC[C@]23c4c5ccc(O)c4O[C@H]2C(=O)CC[C@@]3(O)[C@H]1C5` [NALOXONE], the Activity result in data set [22], in data set [20] and in data set [21] was “Toxic” each time.
Consider `CC(C)Cc1cnccc1C(=O)N[C@@H]1CC[C@@]2(O)[C@H]3Cc4ccc(O)c5c4[C@@]2(CCN3CC2CC2)[C@H]1O5`, for which the Ki in data set [1] was found to be 75.6 nM; in [2] it was 149 nM. The Emax in [4] worked out at 27.3%. Moreover, the inhibition entry in data set [3] was “inactive”.
